Results as given in ChEMBL document CHEMBL2401626 (J Med Chem, 2013).
Calls of active or inactive are those of the source. The rule behind the calls is not given here.

Columns and labels:
[1] = Antioxidant activity assessed as trolox equivalent of AAPH radical scavenging activity at 10 uM preincubated for 10 mins followed by AAPH challenge measured every min for 120 mins by ORAC-FL assay; format: functional
How it was run: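 Test compound and fluorescein (70 nM final) in 75 mM phosphate buffer pH 7.4, preincubated 10 min at 37 °C, then AAPH (40 mM solution) added. Fluorescence read every minute for 120 min (ex 485/em 520 nm). Curves normalized to buffer blank. […] Triplicate wells, at least three independent runs.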

[2] = biological target: T1, Amyloid-beta precursor protein (Homo sapiens, UniProt P05067); details: at 20 µM
T1 sequence (P05067 whole entry): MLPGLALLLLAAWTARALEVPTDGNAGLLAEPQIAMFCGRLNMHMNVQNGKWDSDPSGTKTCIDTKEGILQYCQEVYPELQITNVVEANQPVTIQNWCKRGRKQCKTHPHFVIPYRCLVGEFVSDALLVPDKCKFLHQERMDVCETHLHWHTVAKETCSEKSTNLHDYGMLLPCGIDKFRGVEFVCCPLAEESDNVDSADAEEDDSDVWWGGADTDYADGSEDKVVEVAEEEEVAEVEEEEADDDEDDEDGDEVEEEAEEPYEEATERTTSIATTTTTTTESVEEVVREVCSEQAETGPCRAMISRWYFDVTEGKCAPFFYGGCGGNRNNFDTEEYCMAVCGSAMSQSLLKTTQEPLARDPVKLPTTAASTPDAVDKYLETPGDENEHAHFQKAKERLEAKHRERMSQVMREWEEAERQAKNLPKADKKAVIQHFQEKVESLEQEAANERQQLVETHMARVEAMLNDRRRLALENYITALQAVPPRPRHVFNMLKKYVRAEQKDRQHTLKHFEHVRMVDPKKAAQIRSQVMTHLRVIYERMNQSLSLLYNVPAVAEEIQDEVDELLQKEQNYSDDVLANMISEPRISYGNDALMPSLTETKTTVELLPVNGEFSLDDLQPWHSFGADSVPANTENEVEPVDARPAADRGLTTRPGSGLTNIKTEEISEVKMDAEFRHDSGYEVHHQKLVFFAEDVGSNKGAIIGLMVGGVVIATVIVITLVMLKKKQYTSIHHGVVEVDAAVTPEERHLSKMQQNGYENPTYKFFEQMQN

[3] = Permeability of the compound at 100 ug/mL after 10 hrs by PAMPA; format: ADME; details: read-out: permeability
How it was run: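 PAMPA-BBB: filter coated with porcine brain lipid in dodecane (20 mg/mL); acceptor is PBS/EtOH 7:3. Compound taken from 5 mg/mL DMSO stock and diluted to 100 μg/mL final in PBS/EtOH, then incubated 10 h at 25 °C. Acceptor concentration measured by UV at five wavelengths, four wells, at least three runs; Pe calculated by equation.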

[4] = biological target: T1, Amyloid-beta precursor protein
[5] = Metal chelating activity of the compound assessed as Fe3+ complex formation at 20 uM after 30 mins by UV-vis spectrometry; format: functional
[6] = biological target: T1, Amyloid-beta precursor protein; assay: Inhibition of amyloid beta (1 to 42) fibril formation (unknown origin) at 20 uM after 24 hrs by transmission electron microscopic analysis
How it was run: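 Aβ1−42 (25 μM) incubated with compound (20 μM) at 37 °C for 24 h in 10 mM phosphate pH 7.4. Grid loaded for 2 min, stained with 1% uranyl acetate for 2 min, and imaged by TEM.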

[7] = biological target: T1, Amyloid-beta precursor protein; assay: Induction of disaggregation of self-mediated amyloid beta (1 to 42) fibril (unknown origin) at 25 uM after 24 hrs by transmission electron microscopic analysis
[8] = Metal chelating activity of the compound assessed as Zn2+ complex formation at 20 uM after 30 mins by UV-vis spectrometry; format: functional
How it was run: (§1)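 Absorption spectra of compound (20 μM final) alone or with metal salt (40 μM final; CuSO4, FeSO4 or ZnCl2) after 30 min in 20% ethanol/buffer (20 mM HEPES, 150 mM NaCl, pH 7.4). Recorded at room temperature by UV−vis.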

[9] = Metal chelating activity of the compound assessed as Cu2+ complex formation by Job's method; format: functional
How it was run: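 Job's method: solutions held at constant total compound + CuSO4 concentration with varied mole fraction, in ethanol/HEPES buffer pH 7.4. UV absorbance change plotted against mole fraction; stoichiometry taken from the intersection of the straight lines.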

[10] = biological target: T1, Amyloid-beta precursor protein; assay: Inhibition of Cu2+-induced amyloid beta (1 to 42) aggregation (unknown origin) at 50 uM after 24 hrs by transmission electron microscopic analysis
How it was run: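 Aβ1−42 (25 μM) with Cu2+ (25 μM) and compound (50 μM) in HEPES pH 6.6/150 μM NaCl, incubated at 37 °C for 24 h. Aliquots put on carbon-coated grid for 2 min, stained with 1% uranyl acetate for 2 min, and imaged by TEM.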

SH-SY5Y = assay: Antioxidant activity in human SH-SY5Y cells assessed as decrease in t-BuOOH-induced intracellular ROS production at 2.5 to 10 uM incubated for 24 hrs prior to t-BuOOH challenge measured after 30 mins by DCFHDA-based fluorescence assay; format: functional, cell-based
How it was run: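 SH-SY5Y cells (DMEM, 10% FCS, 37 °C, 5% CO2) seeded 1 × 10^4/well and grown 24 h. Compound added for 24 h; Trolox control at 5, 10, 20 μM. Cells are then washed, loaded with 5 μM DCFH-DA in PBS for 30 min, and challenged with 0.1 mM t-BuOOH for 30 min. Fluorescence read at ex 485/em 535 nm. Result is % of control by formula; three independent experiments in sextuplicate.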

[11] = biological target: T1, Amyloid-beta precursor protein; assay: Inhibition of Cu2+-induced amyloid beta (1 to 42) aggregation (unknown origin) at 50 uM after 24 hrs by thioflavin T fluorescence assay relative to untreated control
How it was run: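 Aβ1−42 (25 μM final) in 20 μM HEPES pH 6.6, 150 μM NaCl, with Cu2+ (25 μM final) and compound (50 μM final). Incubated at 37 °C for 24 h, then diluted into 50 mM glycine−NaOH pH 8.0 with 5 μM ThT. Fluorescence read at ex 450/em 485 nm after 5 min; inhibition calculated as (1 − IFi/IFc) × 100 after background subtraction.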

[12] = Metal chelating activity of the compound assessed as Cu2+ complex formation at 20 uM after 30 mins by UV-vis spectrometry; format: functional; how it was run: as §1
[13] = Metal chelating activity of the compound assessed as Fe2+ complex formation at 20 uM after 30 mins by UV-vis spectrometry; format: functional; how it was run: as §1
[14] = biological target: T1, Amyloid-beta precursor protein; assay: Induction of disaggregation of Cu2+-induced amyloid beta (1 to 42) fibril (unknown origin) at 50 uM after 24 hrs by transmission electron microscopic analysis
How it was run: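 Cu2+-induced fibrils formed from Aβ1−42 (25 μM) with Cu2+ (25 μM) at 37 °C for 24 h in HEPES pH 6.6/NaCl, then treated with compound (50 μM) at 37 °C for 24 h. Aliquots placed on carbon-coated grid for 2 min, stained with 1% uranyl acetate for 2 min, and imaged by TEM.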

[15] = biological target: T1, Amyloid-beta precursor protein; assay: Induction of disaggregation of self-mediated amyloid beta (1 to 42) fibril (unknown origin) at 25 uM after 24 hrs by thioflavin T fluorescence assay relative to control
[16] = biological target: T1, Amyloid-beta precursor protein; assay: Induction of disaggregation of Cu2+-induced amyloid beta (1 to 42) fibril (unknown origin) at 50 uM after 24 hrs by thioflavin T fluorescence assay relative to control
How it was run: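 Aβ1−42 (25 μM final) in 20 μM HEPES pH 6.6, 150 μM NaCl, preincubated with Cu2+ (25 μM) for 24 h at 37 °C. Compound (50 μM final) then added for another 24 h at 37 °C. Sample diluted into 50 mM glycine−NaOH pH 8.0 with 5 μM ThT; fluorescence read after 5 min at ex 450/em 485 nm.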

Acetylcholinesterase = Acetylcholinesterase (Electrophorus electricus, UniProt O42275); assay: Inhibition of electric eel AChE using acetylthiocholine chloride as substrate preincubated for 15 mins followed by substrate addition measured every 1 min by Ellman's method
Sequence of Acetylcholinesterase (O42275 whole entry): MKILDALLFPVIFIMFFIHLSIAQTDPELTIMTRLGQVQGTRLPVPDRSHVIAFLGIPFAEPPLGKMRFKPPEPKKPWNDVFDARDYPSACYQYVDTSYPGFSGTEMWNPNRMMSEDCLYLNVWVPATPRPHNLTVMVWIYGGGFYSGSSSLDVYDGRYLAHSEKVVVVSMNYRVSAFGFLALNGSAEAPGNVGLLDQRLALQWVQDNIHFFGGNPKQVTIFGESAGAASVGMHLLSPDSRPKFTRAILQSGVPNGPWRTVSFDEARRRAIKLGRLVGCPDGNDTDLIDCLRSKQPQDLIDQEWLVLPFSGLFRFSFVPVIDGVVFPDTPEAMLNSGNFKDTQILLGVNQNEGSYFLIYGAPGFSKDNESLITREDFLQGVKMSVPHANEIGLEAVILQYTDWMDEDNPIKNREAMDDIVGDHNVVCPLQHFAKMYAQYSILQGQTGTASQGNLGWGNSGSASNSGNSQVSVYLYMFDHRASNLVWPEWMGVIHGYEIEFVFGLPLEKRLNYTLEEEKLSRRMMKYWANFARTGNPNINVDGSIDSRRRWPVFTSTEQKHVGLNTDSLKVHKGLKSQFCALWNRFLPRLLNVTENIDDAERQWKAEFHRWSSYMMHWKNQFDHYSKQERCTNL
How it was run: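 Ellman method in 0.1 M potassium phosphate buffer, pH 8.0, 1 mL assay containing DTNB and thiocholine substrate (each 50 μL of 0.01 M stock). Enzyme (AChE stock 2.0 units/mL) preincubated with compound 15 min at 37 °C, then substrate added. A412 read at 1 min intervals at 37 °C. Each concentration in triplicate. IC50 from at least three experiments.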

Compound `COc1cc(/C=C/c2ccc(NCc3cc[nH]c3)cc2)cc(OC)c1` has an Activity [1] of 3.51 equiv and an inhibition [2] of 13.6%.

Work on `CN(C)c1ccc(O)c(CNc2ccc(/C=C/c3cc(O)cc(O)c3)cc2)c1.Cl` yielded a Papp at 10 h, 100 ug/mL [3] of 2.55 ×10⁻⁶ cm/s.

Compound `CCCNc1ccc(O)c(CNc2ccc(/C=C/c3cc(OC)cc(OC)c3)cc2)c1` has an Activity [1] of 2.91 equiv, an inhibition [2] of 62.5% and an IC50 [4] of 13.1 µM.

With `COc1cc(/C=C/c2ccc(NCc3cc(N(C)C)ccc3O)cc2)cc(OC)c1` the Activity [5] was “Active”, the inhibition [6] was “Active” and the Activity [1] was 4.72 equiv. The Activity [7] was “Active”, the Activity [8] was “Active” and the Activity [9] was “Active”. For the same compound, the inhibition [10] was “Active”, the inhibition [2] was 79.5% and the Activity (SH-SY5Y) was “Active”. The inhibition [11] was 87.5%, the Activity [12] was “Active” and the Activity [13] was “Active”. For the same compound, the Activity [14] was “Active”, the Activity [15] was 67% and the Activity [16] was 88.8%.

Compound `COc1cc(/C=C/c2ccc(NCc3c[nH]c4ccccc34)cc2)cc(OC)c1` has an Activity [1] of 3.67 equiv and an inhibition [2] of 24.1%.

For `Oc1cc(O)cc(/C=C/c2ccc(NCc3ccccc3O)cc2)c1`, the Activity [1] was 6.27 equiv, the inhibition [2] was 68.1% and the IC50 [4] was 10.2 µM.

Compound `CN(C)c1ccccc1CNc1ccc(/C=C/c2cc(O)cc(O)c2)cc1` has an Activity [1] of 3.57 equiv, an inhibition [2] of 62.4% and an IC50 [4] of 14.2 µM.

`CN(C)c1ccc(/C=C/c2ccc(NCc3cc(N(C)C)ccc3O)cc2)cc1` gave an Activity [1] of 3.86 equiv, an inhibition [2] of 69.1% and an IC50 [4] of 10.7 µM.

Compound `COc1cc(/C=C/c2ccc(NCc3ccccc3O)cc2)cc(OC)c1` has an Activity [1] of 3.67 equiv and an inhibition [2] of 20.7%.

With `COc1cc(/C=C/c2ccc(NCc3ccc(OC)cc3O)cc2)cc(OC)c1` the Activity [1] was 3.32 equiv and the inhibition [2] was 3.98%.

In the case of `Oc1c(I)cc(Cl)c2cccnc12`, the Activity [7] is reported as “Active”, the inhibition [2] is reported as 37.8% and the inhibition [11] is reported as 70.9%. The Activity [15] was 16.5% and the Activity [16] was 41%.

In the case of `Oc1ccc(/C=C/c2cc(O)cc(O)c2)cc1`, the Activity [7] is reported as “Active”, the inhibition [2] is reported as 69.7% and the inhibition [11] is reported as 78.9%. The Activity [15] was 61% and the Activity [16] was 86.4%.

For `COc1cc(/C=C/c2ccc(NCc3cc(NCC(C)C)ccc3O)cc2)cc(OC)c1`, the Activity [1] was 4.51 equiv, the inhibition [2] was 67% and the IC50 [4] was 10.3 µM.

With `CN(C)c1ccc(O)c(CNc2ccc(/C=C/c3cc(O)cc(O)c3)cc2)c1` the Activity [5] was “Active”, the inhibition [6] was “Active” and the Activity [1] was 4.7 equiv. The Activity [7] was “Active”, the Activity [8] was “Active” and the Activity [9] was “Active”. The inhibition [10] was “Active”, the inhibition [2] was 78.1% and the Activity (SH-SY5Y) was “Active”. For the same compound, the inhibition [11] was 94.2%, the Activity [12] was “Active” and the Activity [13] was “Active”. The Activity [14] was “Active”, the Activity [15] was 82% and the Activity [16] was 85.9%.

Compound `COc1cc(/C=C/c2ccc(NCc3cc(Cl)ccc3O)cc2)cc(OC)c1` has an Activity [1] of 4.12 equiv and an inhibition [2] of 31.3%.

For `C#CCN[C@@H]1CCc2ccc(OC(=O)N(C)CC)cc21` [LADOSTIGIL], the IC50 (Acetylcholinesterase) was 50 µM.

Work on `COc1ccc(/C=C/c2ccc(NCc3cc(N(C)C)ccc3O)cc2)cc1` yielded an Activity [1] of 2.37 equiv, an inhibition [2] of 71.2% and an IC50 [4] of 12.2 µM.

In the case of `COc1cc(/C=C/c2ccc(NCc3cc(N(C)C)ccc3O)cc2)cc(OC)c1.Cl`, the Papp at 10 h, 100 ug/mL [3] is reported as 7.13 ×10⁻⁶ cm/s.

Work on `Oc1cc(O)cc(/C=C/c2ccc(NCc3cccc(O)c3O)cc2)c1` yielded an Activity [1] of 3.26 equiv, an inhibition [2] of 78.8% and an IC50 [4] of 7.87 µM.

For `COc1cc(/C=C/c2ccc(NCc3cc([N+](=O)[O-])ccc3O)cc2)cc(OC)c1`, the Activity [1] was 2.51 equiv and the inhibition [2] was 46.5%.

With `COc1cc(/C=C/c2ccc(NCc3ccccc3OC)cc2)cc(OC)c1` the Activity [1] was 3.67 equiv and the inhibition [2] was 6.9%.

Compound `O=[N+]([O-])c1ccc(O)c(CNc2ccc(/C=C/c3cc(O)cc(O)c3)cc2)c1` has an Activity [1] of 4.23 equiv, an inhibition [2] of 71.5% and an IC50 [4] of 7.06 µM.

Compound `COc1cc(/C=C/c2ccc(NCc3cc(NC(C)C)ccc3O)cc2)cc(OC)c1` has an Activity [1] of 2.73 equiv, an inhibition [2] of 50.2% and an IC50 [4] of 18.4 µM.

In the case of `COc1cc(/C=C/c2ccc(NCc3cccc(OC)c3O)cc2)cc(OC)c1`, the Activity [1] is reported as 4.54 equiv and the inhibition [2] is reported as 18.1%.

In the case of `COc1cc(/C=C/c2ccc(NCc3ccccc3N(C)C)cc2)cc(OC)c1`, the Activity [1] is reported as 5.87 equiv and the inhibition [2] is reported as 7.17%.
